Shown are actives, neighbours in structure and some others; about 3.5% of the full set was active somewhere.
MrgX1 agonist: activates human MrgX1 receptor signaling | AID 588627 | B-score at 10 µM | actives 0.44% (n = 310,000) | Q96LB2 | MrgX1-HEK293 cells, Fluo-4 calcium fluorescence, agonist mode; stronger effect = higher value;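 active = calcium response B-score plate-corrected fluorescence ratio at least 3 library SD, with starting fluorescence B-score inside 5 SD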
Target sequence (Q96LB2 whole entry, looked up): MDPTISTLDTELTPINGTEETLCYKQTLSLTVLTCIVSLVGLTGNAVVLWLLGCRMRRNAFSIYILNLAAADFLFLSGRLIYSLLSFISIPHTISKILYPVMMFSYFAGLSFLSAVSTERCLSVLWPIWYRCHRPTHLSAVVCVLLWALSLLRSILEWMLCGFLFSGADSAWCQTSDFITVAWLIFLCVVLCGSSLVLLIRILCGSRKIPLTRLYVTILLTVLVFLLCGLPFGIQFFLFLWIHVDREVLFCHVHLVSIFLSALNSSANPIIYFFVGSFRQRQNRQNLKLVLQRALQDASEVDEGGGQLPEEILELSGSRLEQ
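Test system: HEK293 cells stably expressing human MrgX1 receptor; amount: 15,000 cells per well; doses: compound delivered in addition one of three; times: overnight plating before 1 h dye loading; detection: Fluo-4 NW calcium-flux fluorescence, kinetic read; read-out basis: B-scored fluorescence response ratio; controls: positive and negative controls per plate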
MrgX1 antag: antagonists of human MrgX1 receptor. Q96LB2. MRGX1-HEK293 calcium flux, Fluo-4, BAM8-22 antagonism; stronger effect = lower value. B-score at 10 µM. actives 1.3% (n = 310,000). AID 588676;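 active = calcium-response B-score plate-corrected more than 3 library SD below zero, starting fluorescence within 5 deviations, no agonist response on first addition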;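 note: peak minus trough fluorescence over baseline after final BAM8-22 challenge near maximal dose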
RGS4 block: human RGS4 inhibition | AID 463165 | actives 0.45% (n = 310,000) | P49798 | HEK293 M3R/RGS4 inducible, Fluo-4 calcium flux; stronger effect = higher value; triggered by carbachol at its EC20 | B-score at 10 µM;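 active = B-score, a plate-corrected calcium signal, over three deviations above library mean, with baseline fluorescence within five deviations of library mean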;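 note: RGS4 expression induced by doxycycline in cells with stable M3 receptor; B-score is computed from the integrated fluorescence ratio over baseline after carbachol; higher B-score means a larger calcium signal and so more RGS4 inhibition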
Target sequence (P49798 whole entry, looked up): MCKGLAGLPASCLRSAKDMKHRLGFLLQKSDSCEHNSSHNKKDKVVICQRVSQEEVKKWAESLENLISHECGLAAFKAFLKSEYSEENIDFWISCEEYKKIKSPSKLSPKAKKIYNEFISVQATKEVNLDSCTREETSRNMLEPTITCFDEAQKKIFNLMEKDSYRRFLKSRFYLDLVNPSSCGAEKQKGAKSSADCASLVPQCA
MrgX1 allo act: allosterically activates human MrgX1 receptor signaling. Q96LB2. actives 0.63% (n = 310,000). MrgX1-HEK293, Fluo-4 calcium flux, FDSS; stronger effect = higher value. AID 588675. B-score at 10 µM;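 active = plate-corrected calcium response at least 3 library SD above typical, normal starting fluorescence, not activating the receptor alone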;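 note: compound read alongside a low EC10 to EC30 dose of BAM8-22 agonist; peak minus trough fluorescence over baseline measured at the second addition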
RGS4 pot: RGS4 potentiation or activation; HEK293 M3R/inducible RGS4, carbachol calcium flux Fluo4; stronger effect = lower value; B-score at 10 µM; actives 0.92% (n = 310,000); AID 463111;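 active = B-score of the integrated calcium signal more than 4 SD below the library mean, with starting fluorescence not abnormally high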;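 note: negative B-score means reduced calcium response which marks RGS4 activation or potentiation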
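Test system: HEK293 cells with stable M3R and inducible RGS4; also added: carbachol at ECmax as muscarinic agonist stimulus; schedule: dye loading 30 min 37 °C, buffer rest 30 min RT; technique: kinetic calcium fluorescence imaging with Fluo4-AM dye, 2 µM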
RGS4 inh valid: RGS4 inhibitor validation | HEK293 M3R/RGS4, carbachol calcium Fluo-4 fluorescence; carbachol added at its EC20; 0 = buffer wells, 100 = carbachol control | calcium response, % at 10 µM | actives 65% (n = 1,700) | shares compounds with RGS4 block;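 active = duplicate-averaged calcium response above the buffer-only control mean plus 5 SD of those controls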;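 note: integrated fluorescence ratio F max minus min over baseline F0; higher response in RGS4-induced cells means RGS4 inhibition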
RGS4 uninduced: non-induced cell nonspecific activity of RGS4 inhibitors; HEK293 M3R non-induced, carbachol calcium Fluo-4; submaximal (EC20) carbachol stimulus; buffer wells 0%, carbachol control wells 100%; activity (percent), % at 10 µM; actives 20% (n = 1,900); shares compounds with RGS4 block; call rule not given here;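 note: RGS4 induction absent so cells express M3R without RGS4; higher means more calcium signal and flags a non-specific hit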
RGS4 inh ctr2: second counter-screen for RGS4 inhibitors: non-induced cells without carbachol; calcium response (agonist-mode artifact), % at 10 µM; HEK293 M3R/RGS4 non-induced, Fluo-4 calcium, no carbachol; normalised: buffer wells 0%, carbachol wells 100%; shares compounds with RGS4 block; actives 22% (n = 1,900); AID 493001;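 active = duplicate-averaged calcium rise in uninduced cells above buffer wells' mean plus 5 SD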
Numbers stand for hits; . = inactive; / = not tested or not shown.

SMILES | MrgX1 agonist | MrgX1 antag | RGS4 block | MrgX1 allo act | RGS4 pot | RGS4 inh valid | RGS4 uninduced | RGS4 inh ctr2
Cc1ccnc(NC2(C(F)(F)F)N=C(c3ccccc3)NC2=O)c1 (centres undefined) | . | . | . | . | . | / | / | /
COc1cc(/C=C/C(=O)c2ccc(C)cc2)ccc1OCC#N | . | . | . | . | . | . | 31.5% | .
CC(=O)Oc1ccc2ccccc2c1C(NC(=O)Cc1ccccc1)c1ccc(Cl)cc1 (centres undefined) | . | -5.9 | . | . | . | / | . | .
C[C@]12C(=O)N(c3ccc(Cl)cc3)C(=O)N1[C@H]1c3ccccc3OC[C@@H]1[C@H]2c1ccccc1 | . | . | . | . | . | . | . | .
NCCOc1ccc(C23CC4CC(CC(C4)C2)C3)cc1 | . | . | 11 | . | . | 20% | . | 72%
O=S1(=O)CCC(N=Cc2ccc(-c3ccc(Cl)cc3)o2)C1 (centres undefined) | . | . | 5.7 | . | . | 7.5% | . | .
CNC(=O)CS(=O)CC(=O)Nc1cc(OCCOC)c(Cl)cc1Cl (centres undefined) | . | . | . | . | . | / | / | /
COc1ccc(C)cc1NC(=O)c1ccc2c(O)c(S(=O)(=O)c3ccccc3)c(=O)[nH]c2c1 | . | . | . | . | . | / | / | /
N#C/C(=C\c1ccc([N+](=O)[O-])cc1)c1nc(C2CC2)cs1 | . | . | 12.8 | . | . | . | . | 56.0%
CS(=O)(=O)N1N=C(c2ccccc2)CC1c1ccc2nccnc2c1 (centres undefined) | . | . | . | . | . | / | / | /
c1cnc2c(Oc3ncnc4sccc34)cccc2c1 | . | . | . | . | . | / | / | /
CCCSc1cc(N2CCN(C)CC2)nc(-c2ccc(OC)cc2)n1 | . | . | . | . | . | / | / | /
CCOC(=O)C1=C(C)n2c(s/c(=C/c3cccc([N+](=O)[O-])c3)c2=O)=NC1c1ccc(O)c(OC)c1 (centres undefined) | . | . | 34 | . | . | 66% | 34% | 20%
CC(=O)/C=C/c1ccc2ccccc2n1 | . | . | 25 | . | . | 50% | . | .
COC(=O)c1c(C)cc(O)c(C=O)c1O | . | . | 5.2 | . | . | 26% | . | .
O=C(Nc1nccs1)c1cccc(NC(=O)C(F)(F)F)c1 | . | . | . | . | . | / | / | /
O=C(CN1CCN(c2ccc(O)cc2)CC1)NC(c1ccccc1)c1ccccc1 | . | . | 12.9 | . | . | . | . | .
COc1cccc(/C=N/NC(=O)CSc2ccccc2C)c1OC | . | . | . | . | . | . | . | .
COc1ccc(S(=O)(=O)NCCC(=O)NCc2ccc(F)cc2)cc1 | . | . | . | . | . | / | . | .
Oc1c(Br)cccc1/C=N/c1ncn[nH]1 | . | . | 4.7 | . | . | 7.5% | . | .
COc1ccc(C(=O)NCCCNC(=O)c2cnccn2)cc1Br | . | . | . | . | . | / | / | /
CC1(C)CC(=O)C(C(C2=C(O)CC(C)(C)CC2=O)c2ccc(Br)s2)C(=O)C1 (centres undefined) | . | . | 18 | . | . | 88% | . | 74%
CCCS(=O)(=O)Nc1cc(C(F)(F)F)ccc1OCCOC | . | . | . | . | . | / | / | /
CN(C)CCCNc1c2ccccc2nc2ccccc12 | . | . | . | . | . | / | / | /
CCOC(=O)[C@@H]1[C@H]2COc3cc(OC)ccc3[C@H]2N2C(=O)N(c3cccc(Cl)c3)C(=O)[C@@]12C | . | . | . | . | . | . | . | .
SMILES | MrgX1 agonist | MrgX1 antag | RGS4 block | MrgX1 allo act | RGS4 pot | RGS4 inh valid | RGS4 uninduced | RGS4 inh ctr2
Cc1cccc(OCC(=O)N/N=C\c2cn(C)c3ccccc23)c1 | . | . | 7.3 | . | . | . | . | .
O=C(c1cc2ccccc2oc1=O)N(c1ccc(Cl)cc1)C1C=CS(=O)(=O)C1 (centres undefined) | . | . | . | . | . | / | / | /
Cc1cccc(-n2nc(C)c3c(C(=O)O)cc(-c4cccs4)nc32)c1 | . | . | 9.5 | . | . | 19% | 30% | .
CC(=O)N(C)Cc1ccc(C(=O)CCl)cc1 | . | . | 11 | . | . | 22% | . | 21%
COCc1cc(N2CCN(c3ccccc3F)CC2)nc(-c2ccccc2)n1 | . | . | . | . | . | / | / | /
COC(=O)C1C/C(=N\NS(=O)(=O)c2ccc(C)cc2)c2ccsc2C1 (centres undefined) | . | . | . | . | . | / | / | /
O=S(=O)(/N=C(\Sc1ccc(Cl)cc1)c1ccccc1)c1ccccc1 | . | . | . | . | . | . | . | 18%
CC1=NN(C(N)=S)C(=O)C1N=Nc1cccc2ccccc12 (centres undefined) | . | . | . | . | . | / | / | /
CCOc1c(Cl)cc(CNc2ccc(N3CCCC3)cc2)cc1OC | / | / | 5.7 | / | . | 18% | . | .

Source: PubChem
